{"data": "Published values collected from several papers", "target": "Mitogen-activated protein kinase 13 (MAPK13, Homo sapiens, UniProt O15264)", "Residues used in one study (O15264 1-365)": "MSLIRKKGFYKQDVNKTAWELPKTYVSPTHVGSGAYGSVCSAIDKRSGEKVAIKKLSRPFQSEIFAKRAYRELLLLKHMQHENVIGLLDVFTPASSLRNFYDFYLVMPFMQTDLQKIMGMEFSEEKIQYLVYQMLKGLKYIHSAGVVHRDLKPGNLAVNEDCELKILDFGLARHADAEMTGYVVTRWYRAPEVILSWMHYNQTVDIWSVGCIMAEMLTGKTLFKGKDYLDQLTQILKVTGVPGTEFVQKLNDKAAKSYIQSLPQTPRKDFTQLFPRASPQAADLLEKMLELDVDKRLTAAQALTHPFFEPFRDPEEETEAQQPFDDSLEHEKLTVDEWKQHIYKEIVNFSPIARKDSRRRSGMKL"}
{"Compound": "Cn1cc(-c2cccc(N3CCc4c(sc5c4CC(C)(C)C5)C3=O)c2CO)cc(Nc2ccncn2)c1=O", "assay": "enzyme activity, inhibitor", "setting": "1 µM", "quantity": "inhibition", "result": "5%"}
{"Compound": "Cc1nn(C)cc1-c1nc2c(N3CCN(Cc4ccc(Cl)cc4)CC3)c(Cl)cnc2[nH]1", "assay": "binding, competition with immobilised ligand", "setting": "1 µM", "quantity": "remaining binding", "result": "100%"}
{"Compound": "COc1cc(Nc2ncc(F)c(Nc3ccc4c(n3)NC(=O)C(C)(C)O4)n2)cc(OC)c1OC", "assay": "binding, competition with immobilised ligand", "setting": "10 µM", "quantity": "inhibition", "result": "100%"}
{"Compound": "O=c1[nH]c2ccccc2n1C1CCN(Cc2ccc(-c3[nH]c4cc5ncnc5cc4nc3-c3ccccc3)cc2)CC1", "assay": "cell-free assay", "setting": "0.5 µM", "quantity": "remaining signal", "result": "102%"}
{"Compound": "Cn1cncc1[C@](O)(COc1ccc(C#N)cc1-c1ccc(OC(F)(F)F)cc1)c1ccc(C#N)cc1", "assay": "cell-free assay, competition with immobilised ligand", "setting": "1 µM", "quantity": "remaining binding", "result": "87%"}
{"Compound": "COc1ncccc1-c1cnn2ccc(N3CCN(C(=O)OC(C)C)CC3)nc12", "assay": "binding, competition with immobilised ligand", "setting": "1 µM", "quantity": "remaining binding", "result": "100%"}
{"Compound": "N#CC1(c2ccccn2)CCN(Cc2cc(C(=O)O)c(=O)n3ccccc23)CC1", "assay": "cell-free assay, competition with immobilised ligand", "setting": "1 µM", "quantity": "remaining binding", "result": "100%"}
{"Compound": "CC(C)(C)c1cc(C=C(C#N)C#N)cc(Br)c1O", "assay": "enzyme activity, inhibitor", "setting": "0.5 µM", "quantity": "remaining activity", "result": "98.5%"}
{"Compound": "Cn1cc(-c2cc(F)cc(N3CCn4c(cc5c4CCCC5)C3=O)c2CO)cc(Nc2ccc(N3CCN(C4COC4)CC3)cn2)c1=O", "assay": "enzyme activity, inhibitor", "setting": "0.1 µM", "quantity": "inhibition", "result": "15%"}
